Data as given in ChEMBL document CHEMBL3808334, “Synthesis and in vitro evaluation of novel triazine analogues as anticancer agents and their interaction studies with bovine serum albumin” (Eur J Med Chem, 2016).

Key:
Type in all cases: functional
[1] = tested on: MDA-MB-468; experiment: Growth inhibition of human MDA-MB-468 cells assessed as cell growth at 10 uM incubated for 48 hrs by sulforhodamine B assay; details: MDA-MB-468, 48 h, read-out: Activity
[2] = Growth inhibition of human DU145 cells assessed as cell growth at 10^-4 M incubated for 48 hrs by sulforhodamine B assay; details: DU-145, 48 h, read-out: Activity
Method in brief: (§1)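 Cells seeded at 5,000–40,000/well according to doubling time and preincubated 24 h at 37 °C, 5% CO2. Time-zero plates were TCA-fixed. DMSO concentrate was diluted in medium with 50 µg/ml gentamicin to give five concentrations (10-fold or ½ log steps), then exposed 48 h. Cells were TCA-fixed, stained with 0.4% SRB and read at 515 nm. Percent growth was taken against time-zero and control; GI50, TGI and LC50 derived.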

[3] = Growth inhibition of human SKOV3 cells assessed as cell growth at 10^-6 M incubated for 48 hrs by sulforhodamine B assay; details: SK-OV-3, 48 h, read-out: Activity
[4] = tested on: SR; experiment: Growth inhibition of human SR cells incubated for 48 hrs by sulforhodamine B assay
Method in brief: (§2)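 Cells were plated at 5,000–40,000 per well according to doubling time and preincubated 24 h at 37 °C in 5% CO2; time-zero plates were then TCA-fixed. Five concentrations (10-fold or ½-log dilutions, DMSO stock) were incubated 48 h. Cells were TCA-fixed, stained with 0.4% SRB and read at 515 nm. GI50 was taken where [(Ti−Tz)/(C−Tz)]×100 = 50.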

[5] = Growth inhibition of human SW620 cells incubated for 48 hrs by sulforhodamine B assay; details: SW-620, 48 h; method in brief: as §2
[6] = Growth inhibition of human HL-60(TB) cells assessed as cell growth at 10^-7 M incubated for 48 hrs by sulforhodamine B assay; details: HL-60, 48 h, read-out: Activity
Method in brief: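 Cells plated at 5,000–40,000/well according to doubling time and preincubated 24 h at 37 °C, 5% CO₂, with time-zero plates TCA-fixed. Drugs were kept as DMSO concentrates at 400× the top concentration and diluted in medium with 50 µg/ml gentamicin. Five 10-fold or ½-log dilutions were run for 48 h, followed by SRB staining and A515. Percent growth = (Ti−Tz)/(C−Tz)×100, or (Ti−Tz)/Tz×100 when Ti<Tz.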

[7] = tested on: EKVX; experiment: Growth inhibition of human EKVX cells assessed as cell growth at 10^-7 M incubated for 48 hrs by sulforhodamine B assay; details: read-out: Activity; method in brief: as §1
[8] = tested on: MDA-MB-468; experiment: Growth inhibition of human MDA-MB-468 cells incubated for 48 hrs by sulforhodamine B assay; details: MDA-MB-468, 48 h; method in brief: as §2
[9] = Growth inhibition of human SF295 cells assessed as cell growth at 10^-5 M incubated for 48 hrs by sulforhodamine B assay; details: SF-295, 48 h, read-out: Activity
[10] = Growth inhibition of human non-small cell lung cancer cells incubated for 48 hrs by sulforhodamine B assay; details: Cancer cell lines; for CC50: read-out: LC50 (the source's name)
[11] = Growth inhibition of human RPMI8226 cells incubated for 48 hrs by sulforhodamine B assay; details: RPMI-8226, 48 h; method in brief: as §2
[12] = tested on: SK-MEL-28; experiment: Growth inhibition of human SK-MEL-28 cells assessed as cell growth at 10^-4 M incubated for 48 hrs by sulforhodamine B assay; details: SK-MEL-28, 48 h, read-out: Activity
[13] = Growth inhibition of human SF539 cells assessed as cell growth at 10^-6 M incubated for 48 hrs by sulforhodamine B assay; details: SF-539, 48 h, read-out: Activity
[14] = tested on: NCI-H23; experiment: Growth inhibition of human NCI-H23 cells assessed as cell growth at 10^-4 M incubated for 48 hrs by sulforhodamine B assay; details: NCI-H23, 48 h, read-out: Activity
[15] = Growth inhibition of human SF268 cells assessed as cell growth at 10 uM incubated for 48 hrs by sulforhodamine B assay; details: SF-268, 48 h, read-out: Activity
[16] = Growth inhibition of human SF268 cells assessed as cell growth at 10^-5 M incubated for 48 hrs by sulforhodamine B assay; details: SF-268, 48 h, read-out: Activity
[17] = Growth inhibition of human renal cancer cells incubated for 48 hrs by sulforhodamine B assay; details: Cancer cell lines; for CC50: read-out: LC50 (the source's name)
[18] = Growth inhibition of human OVCAR8 cells assessed as cell growth at 10^-4 M incubated for 48 hrs by sulforhodamine B assay; details: OVCAR-8, 48 h, read-out: Activity
[19] = Growth inhibition of human OVCAR5 cells assessed as cell growth at 10 uM incubated for 48 hrs by sulforhodamine B assay; details: OVCAR-5, 48 h, read-out: Activity
[20] = tested on: U-251; experiment: Growth inhibition of human U251 cells assessed as cell growth at 10 uM incubated for 48 hrs by sulforhodamine B assay; details: U-251, 48 h, read-out: Activity
[21] = tested on: CCRF-CEM; experiment: Growth inhibition of human CCRF-CEM cells assessed as cell growth at 10^-8 M incubated for 48 hrs by sulforhodamine B assay; details: read-out: Activity
Method in brief: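 Leukemia line in the five-dose format: five concentrations from 10-fold or ½-log serial dilutions. Plated at 5,000–40,000 cells per well, preincubated 24 h, then compound added for 48 h at 37 °C, 5% CO₂. Sulforhodamine B absorbance read at 515 nm. Growth is computed against time-zero (Tz) and control (C) readings; GI₅₀ is where [(Ti−Tz)/(C−Tz)]×100 = 50.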

[22] = Growth inhibition of human OVCAR5 cells assessed as cell growth at 10^-4 M incubated for 48 hrs by sulforhodamine B assay; details: OVCAR-5, 48 h, read-out: Activity
[23] = Growth inhibition of human OVCAR5 cells assessed as cell growth at 10^-5 M incubated for 48 hrs by sulforhodamine B assay; details: OVCAR-5, 48 h, read-out: Activity
[24] = tested on: NCI-H460; experiment: Growth inhibition of human NCI-H460 cells assessed as cell growth at 10^-7 M incubated for 48 hrs by sulforhodamine B assay; details: NCI-H460, 48 h, read-out: Activity
[25] = Growth inhibition of human SF268 cells assessed as cell growth at 10^-6 M incubated for 48 hrs by sulforhodamine B assay; details: SF-268, 48 h, read-out: Activity
[26] = Growth inhibition of human SNB19 cells assessed as cell growth at 10 uM incubated for 48 hrs by sulforhodamine B assay; details: SNB-19, 48 h, read-out: Activity
[27] = read-out: LC50 (the source's name)
[28] = read-out: pLC50 (the source's name) (converted)

SMILES: Fc1ccc(-c2nc(Nc3ccc(-c4nc5ccccc5[nH]4)cc3)nc(N3CCOCC3)n2)cc1
- growth at 10 µM [1]: -1.23%
- growth at 100 µM [2]: 8%
- growth at 1 µM [3]: 101%
- GI50 ([4]; read-out: GI50): 0.539 µM
- CC50 [4, 27]: > 100 µM
- GI50 ([4]; read-out: pGI50 (converted)): 0.537 µM
- CC50 [4, 28]: > 100 µM
- GI50 ([5]; read-out: GI50): 2.19 µM
- CC50 [5, 27]: > 100 µM
- TGI ([5]; read-out: TGI): 4.8 µM
- GI50 ([5]; read-out: pGI50 (converted)): 2.19 µM
- CC50 [5, 28]: > 100 µM
- TGI ([5]; read-out: pTGI (converted)): 4.79 µM
- growth at 0.1 µM [6]: 79%
- growth at 0.1 µM [7]: 91%
- GI50 ([8]; read-out: GI50): 2.92 µM
- CC50 [8, 27]: > 100 µM
- TGI ([8]; read-out: TGI): 7.65 µM
- GI50 ([8]; read-out: pGI50 (converted)): 2.95 µM
- CC50 [8, 28]: > 100 µM
- TGI ([8]; read-out: pTGI (converted)): 7.59 µM
- growth at 10 µM [9]: -35%
- GI50 [10]: 2.68 µM
- TGI [10]: 6.65 µM
- CC50 [10]: 7.76 µM
- GI50 ([11]; read-out: GI50): 1.93 µM
- CC50 [11, 27]: > 100 µM
- TGI ([11]; read-out: TGI): 6.54 µM
- GI50 ([11]; read-out: pGI50 (converted)): 1.95 µM
- CC50 [11, 28]: > 100 µM
- TGI ([11]; read-out: pTGI (converted)): 6.61 µM
- growth at 100 µM [12]: -36%
- growth at 1 µM [13]: 80%
- growth at 100 µM [14]: -15%
- growth at 10 µM [15]: 34.1%
- growth at 10 µM [16]: 3%
- GI50 [17]: 2.03 µM
- TGI [17]: 7.36 µM
- CC50 [17]: 7.83 µM
- growth at 100 µM [18]: -44%
- growth at 10 µM [19]: 66.3%
- growth at 10 µM [20]: 6.38%
- growth at 0.01 µM [21]: 102%
- growth at 100 µM [22]: -31%
- growth at 10 µM [23]: -5%
- growth at 0.1 µM [24]: 103%
- growth at 1 µM [25]: 89%
- growth at 10 µM [26]: 17.5%

SMILES: c1ccc(-c2nc(Nc3ccc(-c4nc5ccccc5[nH]4)cc3)nc(N3CCOCC3)n2)cc1
- growth at 10 µM [1]: -62.7%
- growth at 100 µM [2]: -100%
- growth at 1 µM [3]: 104%
- GI50 ([4]; read-out: GI50): 0.125 µM
- CC50 [4, 27]: > 100 µM
- TGI ([4]; read-out: TGI): 0.555 µM
- GI50 ([4]; read-out: pGI50 (converted)): 0.126 µM
- CC50 [4, 28]: > 100 µM
- TGI ([4]; read-out: pTGI (converted)): 0.55 µM
- GI50 ([5]; read-out: GI50): 0.627 µM
- CC50 [5, 27]: 5.82 µM
- TGI ([5]; read-out: TGI): 2.17 µM
- GI50 ([5]; read-out: pGI50 (converted)): 0.631 µM
- CC50 [5, 28]: 5.75 µM
- TGI ([5]; read-out: pTGI (converted)): 2.19 µM
- growth at 0.1 µM [6]: 26%
- growth at 0.1 µM [7]: 88%
- GI50 ([8]; read-out: GI50): 2.13 µM
- CC50 [8, 27]: 9.03 µM
- TGI ([8]; read-out: TGI): 4.39 µM
- GI50 ([8]; read-out: pGI50 (converted)): 2.14 µM
- CC50 [8, 28]: 9.12 µM
- TGI ([8]; read-out: pTGI (converted)): 4.37 µM
- growth at 10 µM [9]: -76%
- GI50 [10]: 1.74 µM
- TGI [10]: 3.67 µM
- CC50 [10]: 14.2 µM
- GI50 ([11]; read-out: GI50): 1.11 µM
- CC50 [11, 27]: > 100 µM
- TGI ([11]; read-out: TGI): 4.23 µM
- GI50 ([11]; read-out: pGI50 (converted)): 1.12 µM
- CC50 [11, 28]: > 100 µM
- TGI ([11]; read-out: pTGI (converted)): 4.27 µM
- growth at 100 µM [12]: -72%
- growth at 1 µM [13]: 74%
- growth at 100 µM [14]: -51%
- growth at 10 µM [15]: -43.4%
- growth at 10 µM [16]: -83%
- GI50 [17]: 1.2 µM
- TGI [17]: 2.72 µM
- CC50 [17]: 6.27 µM
- growth at 100 µM [18]: -61%
- growth at 10 µM [19]: 0.63%
- growth at 10 µM [20]: -67.5%
- growth at 0.01 µM [21]: 102%
- growth at 100 µM [22]: -75%
- growth at 10 µM [23]: -73%
- growth at 0.1 µM [24]: 103%
- growth at 1 µM [25]: 86%
- growth at 10 µM [26]: -18.6%
